Test results from article PMC5982514 (Biochemistry, 2018).

Experiments:
Format in all cases: biochemical
[1] = test system: BTK, SYK, ABL, SRC, ALK, EGFR and FLT3; assay: Kinetic analysis across seven PTKs; conditions: for substrate activity for all kinases tested: panel screen and seven PTKs
In short: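 Kinetics on seven kinases. Final enzyme: 0.3 ng/μL ABL/BTK/SRC/SYK, 1.5 ng/μL FLT3, 2.7 ng/μL ALK/EGFR. Lys-modified peptides at 1–150 μM with 50 μM [γ-33P]ATP, 30 °C; spotted on P81 at 10/20/30 min. Michaelis–Menten fit, or kcat/Km from linear slope (≤75 μM); three runs (FLT3 two).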

Abl = Abl (Homo sapiens, UniProt P00519); assay: Michaelis-Menten kinetic analysis, Abl; conditions: for catalytic parameters compared with consensus peptides: consensus peptides of ref [15]
BTK (GST fusion) = BTK (GST fusion) (Homo sapiens, UniProt Q06187); assay: Michaelis-Menten kinetic analysis, BTK
In short: (§1)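 GST-fused kinases were expressed in HEK293T and purified on glutathione Sepharose, then used at 0.3 ng/μL. Peptides (Lys-substituted C-termini) were titrated from 1 to 150 μM with 50 μM [γ-33P]ATP (0.025 μCi/μL) in HEPES pH 7.5/NaCl/MgCl2/DTT/Tween 20 buffer at 30 °C. Aliquots at 10–30 min went onto P81 paper for phosphorimaging. kcat/Km came from a Michaelis–Menten fit or the linear slope (≤75 μM). Three experiments.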

Src (GST fusion) = Src (GST fusion) (Homo sapiens, UniProt P12931); assay: Michaelis-Menten kinetic analysis, Src; conditions: consensus peptides of ref [15]
In short: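 GST-SRC from HEK293T, glutathione-Sepharose purified, 0.3 ng/μL final. Peptides with C-terminal Gly→Lys at 1–150 μM, in HEPES pH 7.5/NaCl/MgCl2/DTT/Tween 20 with 50 μM [γ-33P]ATP at 30 °C. Aliquots at 10, 20 and 30 min spotted on P81, H3PO4-washed, phosphorimaged. Initial rates fit to Michaelis–Menten, or kcat/Km from linear slope (≤75 μM); mean ± SEM of three experiments.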

EGFR (His6-EGFR^672–998) = EGFR (His6-EGFR^672–998) (Homo sapiens, UniProt P00533); assay: Michaelis-Menten kinetic analysis, EGFR
In short: (§2)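 His6-tagged intracellular kinase domains were expressed and purified from Sf9 cells and used at 2.7 ng/μL final. Peptides were varied over 1–150 μM with 50 μM [γ-33P]ATP (0.025 μCi/μL) in pH 7.5 HEPES buffer containing 10 mM MgCl2 at 30 °C. Aliquots taken at 10, 20 and 30 min were captured on P81 paper, washed in 75 mM H3PO4 and phosphorimaged. Rates were fitted to Michaelis–Menten, or kcat/Km was taken from the linear slope (≤75 μM). Three experiments.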

FLT3 (GST-FLT3^564–993) = target: T1, FLT3 (GST-FLT3^564–993) (Homo sapiens, UniProt P36888); assay: Michaelis-Menten kinetic analysis, FLT3; conditions: kcat/Km of peptide 2 over peptide 5, mean±sem, two experiments
T1 sequence (P36888 564-993): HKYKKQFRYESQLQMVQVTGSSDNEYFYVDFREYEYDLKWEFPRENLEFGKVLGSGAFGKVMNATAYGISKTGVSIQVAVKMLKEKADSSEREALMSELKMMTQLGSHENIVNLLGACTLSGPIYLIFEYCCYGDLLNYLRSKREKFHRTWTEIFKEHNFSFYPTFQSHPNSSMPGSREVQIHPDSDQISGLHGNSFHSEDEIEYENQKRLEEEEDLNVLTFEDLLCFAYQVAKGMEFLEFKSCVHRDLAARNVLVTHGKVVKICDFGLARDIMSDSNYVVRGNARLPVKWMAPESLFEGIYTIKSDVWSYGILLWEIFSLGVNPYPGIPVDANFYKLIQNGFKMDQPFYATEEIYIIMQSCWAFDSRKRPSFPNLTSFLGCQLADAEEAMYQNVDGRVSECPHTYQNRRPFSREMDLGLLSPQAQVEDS
In short: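 GST-FLT3 (residues 564–993) was expressed in HEK293T, glutathione-purified and used at 1.5 ng/μL. Peptides at 1–150 μM were reacted with 50 μM [γ-33P]ATP (0.025 μCi/μL) in 50 mM HEPES pH 7.5, 10 mM MgCl2, 1 mM DTT at 30 °C. Timepoints at 10, 20 and 30 min were spotted on P81 paper and phosphorimaged. Initial rates were fitted to Michaelis–Menten, or kcat/Km was derived from the slope up to 75 μM. Two experiments.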

Syk (GST fusion) = Syk (GST fusion) (Homo sapiens, UniProt P43405); assay: Michaelis-Menten kinetic analysis, Syk; conditions: kcat/Km of peptide 2 over peptide 5, mean±sem, three experiments
In short: as §1

ALK (His6-ALK^1090–1416) = ALK (His6-ALK^1090–1416) (Homo sapiens, UniProt Q9UM73); assay: Michaelis-Menten kinetic analysis, ALK; conditions: kcat/Km of peptide 2 over peptide 5, mean±sem, three experiments
In short: as §2

[2] = kcat/Km of peptide 2 over peptide 5, mean±sem, three experiments

Sequence of Abl (P00519 whole entry, the tested form may be a part): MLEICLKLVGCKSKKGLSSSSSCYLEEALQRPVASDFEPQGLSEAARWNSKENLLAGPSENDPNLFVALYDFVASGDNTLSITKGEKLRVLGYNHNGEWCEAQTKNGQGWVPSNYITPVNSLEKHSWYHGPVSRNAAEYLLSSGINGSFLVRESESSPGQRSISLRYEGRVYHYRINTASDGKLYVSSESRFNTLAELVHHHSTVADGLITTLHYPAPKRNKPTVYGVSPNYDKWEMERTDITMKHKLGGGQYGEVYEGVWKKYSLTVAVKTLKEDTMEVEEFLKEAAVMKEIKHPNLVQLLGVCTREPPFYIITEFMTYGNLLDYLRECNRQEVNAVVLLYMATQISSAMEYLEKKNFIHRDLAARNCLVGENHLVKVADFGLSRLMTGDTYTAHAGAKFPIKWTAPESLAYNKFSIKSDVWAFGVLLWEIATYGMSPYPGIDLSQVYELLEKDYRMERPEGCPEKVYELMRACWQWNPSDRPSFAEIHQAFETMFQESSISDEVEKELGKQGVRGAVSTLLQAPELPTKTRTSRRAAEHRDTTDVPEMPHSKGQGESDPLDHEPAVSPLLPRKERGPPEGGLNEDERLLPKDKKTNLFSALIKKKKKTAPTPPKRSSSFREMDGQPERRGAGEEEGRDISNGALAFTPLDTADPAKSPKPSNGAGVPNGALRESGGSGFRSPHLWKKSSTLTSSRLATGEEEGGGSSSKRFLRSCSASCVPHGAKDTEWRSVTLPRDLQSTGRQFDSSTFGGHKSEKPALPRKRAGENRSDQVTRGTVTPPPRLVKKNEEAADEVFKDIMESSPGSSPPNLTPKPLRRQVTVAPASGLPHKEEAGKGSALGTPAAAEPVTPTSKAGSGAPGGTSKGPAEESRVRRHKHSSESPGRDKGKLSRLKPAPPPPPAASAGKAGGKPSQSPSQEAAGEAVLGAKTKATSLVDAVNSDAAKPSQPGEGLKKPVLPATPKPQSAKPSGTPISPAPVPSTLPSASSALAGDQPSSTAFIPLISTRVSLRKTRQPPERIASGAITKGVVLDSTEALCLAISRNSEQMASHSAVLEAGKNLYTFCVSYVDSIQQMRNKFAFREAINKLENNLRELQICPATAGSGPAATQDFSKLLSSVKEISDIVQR
Sequence of BTK (GST fusion) (Q06187 whole entry, the tested form may be a part): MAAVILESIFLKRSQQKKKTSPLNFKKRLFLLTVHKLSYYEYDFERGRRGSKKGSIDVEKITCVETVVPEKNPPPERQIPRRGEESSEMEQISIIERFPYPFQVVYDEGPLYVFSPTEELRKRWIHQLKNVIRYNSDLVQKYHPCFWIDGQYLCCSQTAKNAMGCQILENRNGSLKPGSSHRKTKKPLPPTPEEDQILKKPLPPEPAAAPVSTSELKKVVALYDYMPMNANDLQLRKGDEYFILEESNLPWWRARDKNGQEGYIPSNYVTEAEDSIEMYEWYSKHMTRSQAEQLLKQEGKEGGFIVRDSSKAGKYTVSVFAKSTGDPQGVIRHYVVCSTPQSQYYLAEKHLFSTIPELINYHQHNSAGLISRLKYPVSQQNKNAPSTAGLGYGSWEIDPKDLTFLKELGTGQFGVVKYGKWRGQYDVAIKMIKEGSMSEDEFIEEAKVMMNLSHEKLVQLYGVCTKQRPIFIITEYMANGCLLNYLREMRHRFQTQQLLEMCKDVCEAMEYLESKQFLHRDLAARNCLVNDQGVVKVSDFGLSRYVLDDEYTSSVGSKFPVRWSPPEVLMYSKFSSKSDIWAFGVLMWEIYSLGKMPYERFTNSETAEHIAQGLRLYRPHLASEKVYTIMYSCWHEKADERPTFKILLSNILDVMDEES
Sequence of ALK (His6-ALK^1090–1416) (Q9UM73 1090-1416): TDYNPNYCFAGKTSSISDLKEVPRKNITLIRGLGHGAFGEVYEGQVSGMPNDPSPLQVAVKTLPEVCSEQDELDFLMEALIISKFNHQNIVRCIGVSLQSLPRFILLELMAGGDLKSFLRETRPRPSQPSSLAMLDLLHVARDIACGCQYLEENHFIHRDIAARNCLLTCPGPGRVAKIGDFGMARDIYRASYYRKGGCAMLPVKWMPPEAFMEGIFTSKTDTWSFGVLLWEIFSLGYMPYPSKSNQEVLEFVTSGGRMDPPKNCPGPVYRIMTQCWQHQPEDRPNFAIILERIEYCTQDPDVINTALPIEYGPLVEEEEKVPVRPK

Row | Sequence | preference of NRTKs ([1]; NRTKs among the kinases examined, peptide 5 vs peptide 2) | substrate activity for all kinases tested [1] | catalytic parameters compared with consensus peptides (Abl) | kinase preference between peptides 2 and 5 (Abl; specificity constant) | kinase preference between peptides 2 and 5 (BTK (GST fusion); specificity constant) | catalytic parameters compared with consensus peptides (Src (GST fusion)) | preference of RTKs ([1]; RTKs among the kinases examined, generally, peptide 2 vs peptide 5) | 2/5 kcat/Km ratio (EGFR (His6-EGFR^672–998); [2]) | kinase preference between peptides 2 and 5 (EGFR (His6-EGFR^672–998); specificity constant) | 2/5 kcat/Km ratio (FLT3 (GST-FLT3^564–993)) | 2/5 kcat/Km ratio (Syk (GST fusion)) | 2/5 kcat/Km ratio (Abl; [2]) | 2/5 kcat/Km ratio (ALK (His6-ALK^1090–1416)) | 2/5 kcat/Km ratio (BTK (GST fusion); [2])
1 | DEAIYATVA [Peptide 5] | the reverse preference was seen for NRTKs | successful substrates for all kinases tested | rivaled those determined with consensus peptides | more substantial preference | more substantial preference | rivaled those determined with consensus peptides | – | – | – | – | – | – | – | –
2 | EDPIYVTLE [Peptide 2] | – | successful substrates for all kinases tested | rivaled those determined with consensus peptides | – | – | rivaled those determined with consensus peptides | generally preferred over peptide 5 for RTKs | 5.8 ± 0.2 | more substantial preference | 1.43 ± 0.07 | 1.8 ± 0.2 | 0.13 ± 0.01 | 1.23 ± 0.02 | 0.31 ± 0.01
